{
  "source": "ChEMBL document CHEMBL1133719",
  "about": "“Synthesis and preliminary biological evaluations of CC-1065 analogues: effects of different linkers and terminal amides on biological activity” (J Med Chem, 2000)",
  "key": {"Mus musculus [1]": {"organism": "Mus musculus", "assay": "Mean body weight change"}, "Mus musculus [2]": {"organism": "Mus musculus", "assay": "Hematological effects in female CDF1 mice at the dose of 50 ug, in platelet cells", "assay_type": "functional", "method_in_brief": "(§1)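 Non-tumor-bearing female CDF1 mice, 10 per group. Drugs were dissolved in DMSO, diluted in 30% DMSO/0.5% glucose, and given as a single ip dose on day 1 (doses per kg). Blood was sampled on day 27 for WBC, platelet, RBC and MCHC counts. Values are medians of 10 mice.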"}, "Hs-578T": {"tested_on": "Hs-578T", "assay": "Cytotoxicity against NCI tumor panel, HS 578T breast cancer cell line", "assay_type": "functional, cell-based", "conditions": "Homo sapiens", "method_in_brief": "(§2)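 Performed by NCI with the sulforhodamine B (SRB) method on its human tumour cell panel, using a 48-h drug incubation.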"}, "T47D": {"tested_on": "T47D", "assay": "cytotoxicity against NCI tumor panel, T-47D breast cancer cell line", "assay_type": "functional, cell-based", "conditions": "Homo sapiens", "method_in_brief": "as §2"}, "HCT-15": {"tested_on": "HCT-15", "assay": "Cytotoxicity against NCI tumor panel, HCT-15 colon cancer cell line", "assay_type": "functional, cell-based", "conditions": "Homo sapiens", "method_in_brief": "(§3)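 NCI cell-line panel screen run by the National Cancer Institute; sulforhodamine B (SRB) readout after 48-h drug incubation.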"}, "LOX IMVI": {"tested_on": "LOX IMVI", "assay": "Cytotoxicity against NCI tumor panel, […] melanoma cancer cell line", "assay_type": "functional, cell-based", "conditions": "Homo sapiens", "method_in_brief": "as §2"}, "UACC-257": {"tested_on": "UACC-257", "assay": "Cytotoxicity against NCI tumor panel, UACC-257 melanoma cancer cell line", "assay_type": "functional, cell-based", "conditions": "Homo sapiens", "method_in_brief": "as §2"}, "UO-31": {"tested_on": "UO-31", "assay": "Cytotoxicity against NCI tumor panel, U031 renal cancer cell line", "assay_type": "functional, cell-based", "conditions": "Homo sapiens", "method_in_brief": "as §2"}, "Mus musculus [3]": {"tested_on": "Mus musculus", "assay": "Antitumor activity in mice bearing B16BL6 melanoma at a dose of 100 ug/kg; survivors for 90 days was reported", "assay_type": "functional", "method_in_brief": "(§4)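 B16BL6 cells were cultured as monolayers, and 10⁶ cells were injected ip on day 0 into female BDF1 mice (4-6 weeks, 8 per group). Drug in dimethylacetamide was diluted in DMA/Cremophor/water (1:5:44) and 0.1 mL given ip on days 1, 5 and 9. %ILS came from median survival of dying animals; 90-day survivors were counted; mean weight change covered days 1-10.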"}, "SF-539": {"tested_on": "SF-539", "assay": "Cytotoxicity against NCI tumor panel, SF-539 CNS cancer cell line", "assay_type": "functional, cell-based", "conditions": "Homo sapiens", "method_in_brief": "as §2"}, "NCI/ADR-RES": {"tested_on": "NCI/ADR-RES", "assay": "Cytotoxicity against NCI tumor panel, NCI/ADR-RES breast cancer cell line", "assay_type": "functional, cell-based", "conditions": "Homo sapiens", "method_in_brief": "as §2"}, "OVCAR-3": {"tested_on": "OVCAR-3", "assay": "Cytotoxicity against NCI tumor panel, OVCAR-3 ovarian cancer cell line", "assay_type": "functional, cell-based", "conditions": "Homo sapiens", "method_in_brief": "as §2"}, "NCI-H460": {"tested_on": "NCI-H460", "assay": "Cytotoxicity against NCI tumor panel, NCI-H460 non small-cell lung cancer cell line", "assay_type": "functional, cell-based", "conditions": "Homo sapiens", "method_in_brief": "as §2"}, "Mus musculus [4]": {"tested_on": "Mus musculus", "assay": "Antitumor activity in BDF1 male mice bearing L1210 Leukemia at a dose of 70 ug/kg", "assay_type": "functional", "method_in_brief": "(§5)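 Male BDF1 mice, 4-6 weeks old, 6 per group, were given 10⁵ L1210 cells ip on day 0. Drug in DMF was diluted in 30% DMSO/0.5% glucose and given ip on days 1, 5 and 9. %ILS = (T/C − 1) × 100 on median survival of dying animals only; 30-day survivors noted separately. Group weight change was taken from day 0 to the lowest-weight day.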"}, "HOP-62": {"tested_on": "HOP-62", "assay": "Cytotoxicity against NCI tumor panel, HOP-62 non small-cell lung cancer cell line", "assay_type": "functional, cell-based", "conditions": "Homo sapiens", "method_in_brief": "as §3"}, "U-251": {"tested_on": "U-251", "assay": "Cytotoxicity against NCI tumor panel, U251 CNS cancer cell line", "assay_type": "functional, cell-based", "conditions": "Homo sapiens", "method_in_brief": "as §2"}, "M14": {"tested_on": "M14", "assay": "Cytotoxicity against NCI tumor panel, M14 melanoma cancer cell line", "assay_type": "functional, cell-based", "conditions": "Homo sapiens", "method_in_brief": "as §2"}, "DU-145": {"tested_on": "DU-145", "assay": "Cytotoxicity against NCI tumor panel, DU145 prostate cancer cell line", "assay_type": "functional, cell-based", "conditions": "Homo sapiens", "method_in_brief": "as §3"}, "NCI-H23": {"tested_on": "NCI-H23", "assay": "Cytotoxicity against NCI tumor panel, NCI-H 23 non small-cell lung cancer cell line", "assay_type": "functional, cell-based", "conditions": "Homo sapiens", "method_in_brief": "as §2"}, "SK-MEL-28": {"tested_on": "SK-MEL-28", "assay": "Cytotoxicity against NCI tumor panel, SK-MEL28 melanoma cancer cell line", "assay_type": "functional, cell-based", "conditions": "Homo sapiens", "method_in_brief": "as §2"}, "Mus musculus [5]": {"tested_on": "Mus musculus", "assay": "Antitumor activity was tested in mice and percent increase of life span at a dose of 100 ug/kg was reported", "assay_type": "functional", "method_in_brief": "as §4"}, "NCI-H322M": {"tested_on": "NCI-H322M", "assay": "Cytotoxicity against NCI tumor panel, NCI-H322M non small-cell lung cancer cell line", "assay_type": "functional, cell-based", "conditions": "Homo sapiens", "method_in_brief": "as §2"}, "HCC 2998": {"tested_on": "HCC 2998", "assay": "Cytotoxicity against NCI tumor panel, HCC_2998 colon cancer cell line", "assay_type": "functional, cell-based", "conditions": "Homo sapiens", "method_in_brief": "as §3"}, "Mus musculus [6]": {"organism": "Mus musculus", "assay": "Hematological effects in female CDF1 mice at the dose of 50 ug, in red blood cells", "assay_type": "functional", "method_in_brief": "as §1"}, "Mus musculus [7]": {"organism": "Mus musculus", "assay": "Mean body weight change between 1-10 days", "assay_type": "functional", "method_in_brief": "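Female BDF1 mice (4-6 weeks old, 8 per group) were inoculated ip with 10⁶ B16BL6 melanoma cells on day 0. Drugs in dimethylacetamide were diluted in DMA:Cremophor:water (1:5:44) and given ip at 0.1 mL on days 1, 5 and 9 (doses per kg). Read-outs were %ILS = (T/C − 1) × 100 on median survival of dying animals only, mean body weight change from day 1 to day 10 (g/mouse), and 90-day survivors.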"}, "Mus musculus [8]": {"organism": "Mus musculus", "assay": "Body weight change between days 0 and the day when the animal weight was the lowest", "assay_type": "functional", "method_in_brief": "as §5"}, "Mus musculus [9]": {"tested_on": "Mus musculus", "assay": "Antitumor activity in BDF1 male mice bearing L1210 Leukemia at a dose of 25 ug/kg; survivors for 30 days was reported", "assay_type": "functional", "method_in_brief": "as §5"}, "SN12C": {"tested_on": "SN12C", "assay": "Cytotoxicity against NCI tumor panel, SN12C renal cancer cell line", "assay_type": "functional, cell-based", "conditions": "Homo sapiens", "method_in_brief": "as §2"}, "MDA-MB-435": {"tested_on": "MDA-MB-435", "assay": "Cytotoxicity against NCI tumor panel, MDA-MB-435 breast cancer cell line", "assay_type": "functional, cell-based", "conditions": "Homo sapiens", "method_in_brief": "as §2"}, "UACC-62": {"tested_on": "UACC-62", "assay": "Cytotoxicity against NCI tumor panel, UACC-62 melanoma cancer cell line", "assay_type": "functional, cell-based", "conditions": "Homo sapiens", "method_in_brief": "as §2"}, "RPMI-8226": {"tested_on": "RPMI-8226", "assay": "Cytotoxicity against NCI tumor panel, RPMI-8226 leukemia cell line", "assay_type": "functional, cell-based", "conditions": "Homo sapiens", "method_in_brief": "as §2"}},
  "note": "“And” between values parts separate entries of the source, which are not always exact repeats. Identical values can stand only once.",
  "data": [
    {"smiles": "CC(=O)Nc1ccc2[nH]c(C(=O)Nc3ccc4[nH]c(C(=O)N5CC(CCl)c6c5cc(O)c5ccccc65)cc4c3)cc2c1", "note": "(stereo unspecified)", "values": [
      {"measurement": "Weight", "setting": "Mus musculus [1]", "value": 16, "unit": "%"},
      {"measurement": "Platelet", "setting": "Mus musculus [2]", "value": "1.1 10e6 ul-1"},
      {"measurement": "IC50", "setting": "Hs-578T", "value": 1.63, "unit": "nM"},
      {"measurement": "IC50", "setting": "T47D", "value": 1.68, "unit": "nM"},
      {"measurement": "IC50", "setting": "HCT-15", "value": "> 10", "unit": "nM"},
      {"measurement": "IC50", "setting": "LOX IMVI", "value": 0.577, "unit": "nM"},
      {"measurement": "IC50", "setting": "UACC-257", "value": 2.46, "unit": "nM"},
      {"measurement": "IC50", "setting": "UO-31", "value": 4.05, "unit": "nM"},
      {"measurement": "No. of survivors", "setting": "Mus musculus [3]", "value": 1},
      {"measurement": "IC50", "setting": "SF-539", "value": 1.24, "unit": "nM"},
      {"measurement": "IC50", "setting": "NCI/ADR-RES", "value": 8.56, "unit": "nM"},
      {"measurement": "IC50", "setting": "OVCAR-3", "value": 3.51, "unit": "nM"},
      {"measurement": "IC50", "setting": "NCI-H460", "value": 1.48, "unit": "nM"},
      {"measurement": "No. of survivors", "setting": "Mus musculus [4]", "value": 1},
      {"measurement": "IC50", "setting": "HOP-62", "value": 1.25, "unit": "nM"},
      {"measurement": "IC50", "setting": "U-251", "value": 0.719, "unit": "nM"},
      {"measurement": "IC50", "setting": "M14", "value": 1.48, "unit": "nM"},
      {"measurement": "IC50", "setting": "DU-145", "value": 0.982, "unit": "nM"},
      {"measurement": "IC50", "setting": "NCI-H23", "value": 1.36, "unit": "nM"},
      {"measurement": "IC50", "setting": "SK-MEL-28", "value": 2.21, "unit": "nM"},
      {"measurement": "ILS at 0.1 mg/kg", "setting": "Mus musculus [5]", "value": 91, "unit": "%"},
      {"measurement": "IC50", "setting": "NCI-H322M", "value": 2.13, "unit": "nM"},
      {"measurement": "IC50", "setting": "HCC 2998", "value": 4.03, "unit": "nM"},
      {"measurement": "RBC", "setting": "Mus musculus [6]", "value": "8.72 10e6 ul-1"},
      {"measurement": "Weight", "setting": "Mus musculus [7]", "value": "1.1 g and 0.3 g and 0.9 g"},
      {"measurement": "Weight", "setting": "Mus musculus [8]", "value": 23, "unit": "%"},
      {"measurement": "No. of survivors", "setting": "Mus musculus [9]", "value": 0},
      {"measurement": "IC50", "setting": "SN12C", "value": 3.01, "unit": "nM"},
      {"measurement": "IC50", "setting": "MDA-MB-435", "value": 1.86, "unit": "nM"},
      {"measurement": "IC50", "setting": "UACC-62", "value": 0.419, "unit": "nM"},
      {"measurement": "IC50", "setting": "RPMI-8226", "value": 8.98, "unit": "nM"}
    ]}
  ]
}
